ChEMBL document CHEMBL5357066, “Development of Novel Membrane Disrupting Lipoguanidine Compounds Sensitizing Gram-Negative Bacteria to Antibiotics” (ACS Med Chem Lett, 2024)
Converted amounts (≈) assume the structure as drawn.

How the values were obtained:
Enterococcus faecium = assay: Antibacterial activity against vancomycin resistant Enterococcus faecium NCTC 12204 assessed as bacterial growth inhibition incubated for overnight by microbroth dilution method; type: functional
In short: (§1)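 Microbroth dilution in Tryptic Soy Broth. DMSO stocks were diluted in TSB as 2-fold series. Overnight TSB cultures were back-diluted to OD 0.01 and mixed 1:1 with compound. Incubation was overnight at 37 °C. MIC is the lowest concentration with no visible growth (<0.1 OD600). DMSO at equivalent concentrations was checked.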

Acinetobacter baumannii [1] = assay: Synergistic antibacterial activity against Acinetobacter baumannii ATCC 17978 assessed as fold change in rifampicin MIC at <=0.25 times MIC incubated for overnight by microbroth dilution checkerboard assay relative to rifampicin alone; type: functional
In short: (§2)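 Checkerboard microdilution under MIC conditions (TSB, overnight, 37 °C). Two-fold series of each agent were combined on one plate before bacteria were added, and single-agent MICs were measured on the same plate. FIC = sum of combination MIC/alone MIC for each agent, taken from the most synergistic well. Three independent repeats, mean ± SD. ≤0.5 was taken as strong synergy and 0.5–<1 as weak.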

Acinetobacter baumannii [2] = assay: Synergistic antibacterial activity against Acinetobacter baumannii ATCC 17978 assessed as bacterial growth inhibition incubated for overnight in presence of PBMN by microbroth dilution method relative to control; type: functional
In short: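 Adapted broth microdilution in TSB. The test compound was in a 2-fold dilution series, with PMBN added at a fixed 30 µg/mL. Bacteria at OD 0.02 were added, and plates were incubated overnight at 37 °C. Growth/no growth was read as for the MIC (<0.1 OD600).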

Klebsiella pneumoniae [3] = assay: Synergistic antibacterial activity against Klebsiella pneumoniae NCTC 13368 assessed as fold change in rifampicin MIC at <=0.25 times MIC incubated for overnight by microbroth dilution checkerboard assay relative to rifampicin alone; type: functional
In short: (§3)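 Checkerboard run under the MIC conditions (TSB, overnight, 37 °C). Antibiotic and lipoguanidine 2-fold series were combined on one plate before bacteria were added. Growth/no-growth was scored as for the MIC (<0.1 OD600). Single-agent MICs were measured on the same plates. Three independent repeats were done.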

Escherichia coli [4] = assay: Antibacterial activity against Escherichia coli NCTC 12923 assessed as bacterial growth inhibition incubated for overnight by microbroth dilution method; type: functional
In short: (§4)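 Broth microdilution in Tryptic Soy Broth. DMSO stocks were diluted in TSB as 2-fold series. Overnight TSB cultures were back-diluted to OD 0.01 and mixed 1:1 with compound. Incubation was overnight at 37 °C. MIC was the lowest concentration without visible growth (<0.1 OD600). DMSO vehicle was checked at equivalent concentrations.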

Pseudomonas aeruginosa [5] = assay: Antibacterial activity against Pseudomonas aeruginosa NCTC 13437 assessed as bacterial growth inhibition incubated for overnight by microbroth dilution method; type: functional; in short: as §4
Enterococcus faecalis [6] = assay: Antibacterial activity against vancomycin sensitive Enterococcus faecalis NCTC 775 assessed as bacterial growth inhibition incubated for overnight by microbroth dilution method
Escherichia coli [7] = assay: Synergistic antibacterial activity against Escherichia coli NCTC 12923 assessed as rifampicin MIC at <=0.25 times MIC incubated for overnight by microbroth dilution checkerboard assay; type: functional; in short: as §2
Acinetobacter baumannii [8] = assay: Synergistic antibacterial activity against Acinetobacter baumannii AYE assessed as fold change in rifampicin MIC at <=0.25 times MIC incubated for overnight by microbroth dilution checkerboard assay relative to rifampicin alone; type: functional; in short: as §2
Acinetobacter baumannii [9] = assay: Synergistic antibacterial activity against Acinetobacter baumannii ATCC 17978 assessed as rifampicin MIC at <=0.25 times MIC incubated for overnight by microbroth dilution checkerboard assay; type: functional; in short: as §2
Staphylococcus aureus [10] = assay: Antibacterial activity against methicillin resistant Staphylococcus aureus USA 300 assessed as bacterial growth inhibition incubated for overnight by microbroth dilution method; type: functional; in short: as §1
Pseudomonas aeruginosa [11] = assay: Synergistic antibacterial activity against Pseudomonas aeruginosa PAO1 assessed as fold change in rifampicin MIC at <=0.25 times MIC incubated for overnight by microbroth dilution checkerboard assay relative to rifampicin alone; type: functional
In short: (§5)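 Checkerboard microdilution in Tryptic Soy Broth, run like the MIC assay. Overnight TSB cultures were back-diluted to OD 0.01 and added 1:1 to the combined two-fold series of both agents, then incubated overnight at 37 °C. Growth/no-growth was called at <0.1 OD600. MICs alone were read on the same plates. FIC index came from the most synergistic well; three independent repeats, mean ± SD.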

Acinetobacter baumannii [12] = assay: Antibacterial activity against Acinetobacter baumannii ATCC 17978 assessed as bacterial growth inhibition incubated for overnight by microbroth dilution method; type: functional; in short: as §4
Pseudomonas aeruginosa [13] = assay: Synergistic antibacterial activity against Pseudomonas aeruginosa NCTC 13437 assessed as fold change in rifampicin MIC at <=0.25 times MIC incubated for overnight by microbroth dilution checkerboard assay relative to rifampicin alone; type: functional; in short: as §5
Klebsiella pneumoniae [14] = assay: Synergistic antibacterial activity against […] Klebsiella pneumoniae M6 assessed as rifampicin MIC at <=0.25 times MIC incubated for overnight by microbroth dilution checkerboard assay; type: functional; in short: as §3
Klebsiella pneumoniae [15] = assay: Synergistic antibacterial activity against Klebsiella pneumoniae NCTC 13368 assessed as rifampicin MIC at <=0.25 times MIC incubated for overnight by microbroth dilution checkerboard assay; type: functional; in short: as §2
Staphylococcus aureus [16] = assay: Antibacterial activity against methicillin resistant Staphylococcus aureus NCTC 13616 assessed as bacterial growth inhibition incubated for overnight by microbroth dilution method; type: functional; in short: as §1
Acinetobacter baumannii [17] = assay: Synergistic antibacterial activity against Acinetobacter baumannii AYE assessed as rifampicin MIC at <=0.25 times MIC incubated for overnight by microbroth dilution checkerboard assay; type: functional; in short: as §2
Pseudomonas aeruginosa [18] = assay: Synergistic antibacterial activity against Pseudomonas aeruginosa NCTC 13437 assessed as rifampicin MIC at <=0.25 times MIC incubated for overnight by microbroth dilution checkerboard assay; type: functional; in short: as §5
Pseudomonas aeruginosa [19] = assay: Synergistic antibacterial activity against Pseudomonas aeruginosa PAO1 assessed as rifampicin MIC at <=0.25 times MIC incubated for overnight by microbroth dilution checkerboard assay; type: functional; in short: as §5
Pseudomonas aeruginosa [20] = assay: Antibacterial activity against Pseudomonas aeruginosa PAO1 assessed as bacterial growth inhibition incubated for overnight by microbroth dilution method; type: functional; in short: as §4
Staphylococcus aureus [21] = assay: Antibacterial activity against methicillin sensitive Staphylococcus aureus ATCC 9144 assessed as bacterial growth inhibition incubated for overnight by microbroth dilution method; type: functional; in short: as §1
Acinetobacter baumannii [22] = assay: Antibacterial activity against Acinetobacter baumannii AYE assessed as bacterial growth inhibition incubated for overnight by microbroth dilution method; type: functional; in short: as §4
Klebsiella pneumoniae [23] = assay: Antibacterial activity against Klebsiella pneumoniae M6 assessed as bacterial growth inhibition incubated for overnight by microbroth dilution method
Klebsiella pneumoniae [24] = assay: Antibacterial activity against ESBL Klebsiella pneumoniae NCTC 13368 assessed as bacterial growth inhibition incubated for overnight by microbroth dilution method
Escherichia coli [25] = assay: Synergistic antibacterial activity against Escherichia coli NCTC 12923 assessed as fold change in rifampicin MIC at <=0.25 times MIC incubated for overnight by microbroth dilution checkerboard assay relative to rifampicin alone; type: functional; in short: as §2
Staphylococcus aureus [26] = assay: Antibacterial activity against methicillin sensitive Staphylococcus aureus 1199B assessed as bacterial growth inhibition incubated for overnight by microbroth dilution method; type: functional; in short: as §1
Enterococcus faecalis [27] = assay: Antibacterial activity against vancomycin resistant Enterococcus faecalis NCTC 12201 assessed as bacterial growth inhibition incubated for overnight by microbroth dilution method; type: functional; in short: as §1

| SMILES | MIC (Enterococcus faecium) [µg/mL] | fold change (FC) (Acinetobacter baumannii [1]) | fold change (FC) (Klebsiella pneumoniae [3]) | MIC (Escherichia coli [4]) [µg/mL] | MIC (Pseudomonas aeruginosa [5]) [µg/mL] | MIC (Enterococcus faecalis [6]) [µg/mL] | MIC (Escherichia coli [7]) [µg/mL] | fold change (FC) (Acinetobacter baumannii [8]) | MIC (Acinetobacter baumannii [9]) [µg/mL] | MIC (Staphylococcus aureus [10]) [µg/mL] | fold change (FC) (Pseudomonas aeruginosa [11]) | MIC (Acinetobacter baumannii [12]) [µg/mL] | fold change (FC) (Pseudomonas aeruginosa [13]) | MIC (Klebsiella pneumoniae [14]) [µg/mL] | MIC (Klebsiella pneumoniae [15]) [µg/mL] | MIC (Staphylococcus aureus [16]) [µg/mL] | MIC (Acinetobacter baumannii [17]) [µg/mL] | MIC (Pseudomonas aeruginosa [18]) [µg/mL] | MIC (Pseudomonas aeruginosa [19]) [µg/mL] | MIC (Pseudomonas aeruginosa [20]) [µg/mL] | other results |
| --- | --- | --- | --- | --- | --- | --- | --- | --- | --- | --- | --- | --- | --- | --- | --- | --- | --- | --- | --- | --- | --- |
| CCCCCCCCCCCCNC(=N)NCCCCN | 16 (≈ 53.6 µM) | >=4 | >=4 | 16 (≈ 53.6 µM) | 64 (≈ 214 µM) | 8 (≈ 26.8 µM) | ≤ 0.125 | >=4 | ≤ 0.125 | 4 (≈ 13.4 µM) | >=4 | 128 (≈ 429 µM) | >=4 | ≤ 0.125 | 0.25 | 4 (≈ 13.4 µM) | ≤ 0.125 | ≤ 0.125 | ≤ 0.125 | > 128 | inhibition (INH) (Acinetobacter baumannii [2]): <20%; MIC (Staphylococcus aureus [21]): 2 µg/mL (≈ 6.7 µM); MIC (Acinetobacter baumannii [22]): > 128 µg/mL; MIC (Klebsiella pneumoniae [23]): > 128 µg/mL; MIC (Klebsiella pneumoniae [24]): > 128 µg/mL; fold change (FC) (Escherichia coli [25]): >=4; MIC (Staphylococcus aureus [26]): 4 µg/mL (≈ 13.4 µM); MIC (Enterococcus faecalis [27]): 16 µg/mL (≈ 53.6 µM) |
| CCCCCCCC/C=C\CCCCCCCCNC(=N)NCCCCNC(=N)N | 2 (≈ 4.73 µM) | >=4 | >=4 | 8 (≈ 18.9 µM) | > 128 | 2 (≈ 4.73 µM) | 8 | >=4 | ≤ 0.125 | 2 (≈ 4.73 µM) | 0 | 8 (≈ 18.9 µM) | 0 | 2 | ≤ 0.125 | 2 (≈ 4.73 µM) | ≤ 0.125 | 16 | 16 | 128 (≈ 303 µM) | inhibition (INH) (Acinetobacter baumannii [2]): <20%; MIC (Staphylococcus aureus [21]): 4 µg/mL (≈ 9.46 µM); MIC (Acinetobacter baumannii [22]): 32 µg/mL (≈ 75.7 µM); MIC (Klebsiella pneumoniae [23]): 16 µg/mL (≈ 37.9 µM); MIC (Klebsiella pneumoniae [24]): 128 µg/mL (≈ 303 µM); fold change (FC) (Escherichia coli [25]): 0; MIC (Staphylococcus aureus [26]): 2 µg/mL (≈ 4.73 µM); MIC (Enterococcus faecalis [27]): 2 µg/mL (≈ 4.73 µM) |
| CCCCCCCC/C=C\CCCCCCCCNC(=N)NCCCCN | 4 (≈ 10.5 µM) | >=4 | >=4 | 8 (≈ 21 µM) | > 128 | 4 (≈ 10.5 µM) | 8 | >=4 | ≤ 0.125 | 2 (≈ 5.25 µM) | 0 | 8 (≈ 21 µM) | 0 | 16 | ≤ 0.125 | 4 (≈ 10.5 µM) | ≤ 0.125 | 16 | 16 | 128 (≈ 336 µM) | inhibition (INH) (Acinetobacter baumannii [2]): <20%; MIC (Staphylococcus aureus [21]): 4 µg/mL (≈ 10.5 µM); MIC (Acinetobacter baumannii [22]): 16 µg/mL (≈ 42 µM); MIC (Klebsiella pneumoniae [23]): 8 µg/mL (≈ 21 µM); MIC (Klebsiella pneumoniae [24]): 128 µg/mL (≈ 336 µM); fold change (FC) (Escherichia coli [25]): 0; MIC (Staphylococcus aureus [26]): 4 µg/mL (≈ 10.5 µM); MIC (Enterococcus faecalis [27]): 4 µg/mL (≈ 10.5 µM) |
| CCCCC/C=C\C/C=C\CCCCCCCCNC(=N)NCCCCN | 16 (≈ 42.3 µM) | >=4 | 0 | 4 (≈ 10.6 µM) | > 64 | 32 (≈ 84.5 µM) | 8 | >=4 | 0.5 | 8 (≈ 21.1 µM) | 0 | 8 (≈ 21.1 µM) | 0 | 4 | 16 | 16 (≈ 42.3 µM) | 0.25 | 16 | 16 | 16 (≈ 42.3 µM) | MIC (Staphylococcus aureus [21]): 8 µg/mL (≈ 21.1 µM); MIC (Acinetobacter baumannii [22]): 8 µg/mL (≈ 21.1 µM); MIC (Klebsiella pneumoniae [23]): 8 µg/mL (≈ 21.1 µM); MIC (Klebsiella pneumoniae [24]): 16 µg/mL (≈ 42.3 µM); fold change (FC) (Escherichia coli [25]): 0; MIC (Staphylococcus aureus [26]): 16 µg/mL (≈ 42.3 µM); MIC (Enterococcus faecalis [27]): 16 µg/mL (≈ 42.3 µM) |
| CC/C=C\C/C=C\C/C=C\CCCCCCCCNC(=N)NCCCCN | 8 (≈ 21.2 µM) | >=4 | >=4 | 32 (≈ 85 µM) | > 128 | 8 (≈ 21.2 µM) | 1 | >=4 | ≤ 0.125 | 4 (≈ 10.6 µM) | 0 | 128 (≈ 340 µM) | 0 | ≤ 0.125 | ≤ 0.125 | 8 (≈ 21.2 µM) | ≤ 0.125 | 16 | 16 | > 128 | MIC (Staphylococcus aureus [21]): 8 µg/mL (≈ 21.2 µM); MIC (Acinetobacter baumannii [22]): 128 µg/mL (≈ 340 µM); MIC (Klebsiella pneumoniae [23]): 128 µg/mL (≈ 340 µM); MIC (Klebsiella pneumoniae [24]): > 128 µg/mL; fold change (FC) (Escherichia coli [25]): >=4; MIC (Staphylococcus aureus [26]): 8 µg/mL (≈ 21.2 µM); MIC (Enterococcus faecalis [27]): 8 µg/mL (≈ 21.2 µM) |
